In ChEMBL document CHEMBL2016472, “Identification of NVP-BKM120 as a Potent, Selective, Orally Bioavailable Class I PI3 Kinase Inhibitor for Treating Cancer” (ACS Med Chem Lett, 2011):
In brackets after ≈: the same amount, converted by molar mass. One block for each compound: values may come before it.

Key:
[1] = AUC in rat at 20 mg/kg, po; assay type: ADME, organism-based; design: dose 20 mg/kg, route oral; details: plasma
In short: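 Female CD rats were dosed orally at 20 mg/kg, with a separate 5 mg/kg IV arm. Exposure (AUC) was taken from the plasma profile after the oral dose.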

[2] = Clearance in rat at 5 mg/kg, iv; assay type: ADME, organism-based; design: dose 5 mg/kg, route intravenous; details: in vivo
In short: (§1)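 Female CD rats received 5 mg/kg IV (20 mg/kg PO arm). Female CD1 mice received 5 mg/kg IV (10 mg/kg PO arm). Male and female beagles and male cynomolgus monkeys each received 1 mg/kg IV (2 mg/kg PO arm). Clearance and half-life were derived from plasma concentration–time profiles after the IV dose.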

[3] = Volume of distribution at steady state in rat at 5 mg/kg, iv; assay type: ADME, organism-based; design: dose 5 mg/kg, route intravenous; details: in vivo, read-out: Vdss
In short: (§2)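 Rat PK used a 5 mg/kg intravenous dose and a 20 mg/kg oral dose.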

[4] = Oral bioavailability in rat at 20 mg/kg; assay type: ADME, organism-based; details: in vivo; in short: as §2
[5] = Solubility of the compound at pH 7; assay type: physicochemical; details: buffer
[6] = Intrinsic clearance in rat liver microsomes; assay type: ADME, Microsome; details: read-out: CLH
[7] = Intrinsic clearance in human liver microsomes; assay type: ADME, Microsome; details: read-out: CLH
[8] = system: Plasma; test: Plasma concentration in nu/nu mouse xenografted with human A2780 cells at 60 mg/kg, po; assay type: ADME, organism-based; design: dose 60 mg/kg, route oral; details: in vivo
In short: (§3)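 A2780 tumor-bearing mice were given oral doses (3, 10, 60 and 100 mg/kg were examined). Tumor AKT Ser473 phosphorylation and plasma exposure were measured, with the 10 h time point sampled.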

[9] = system: Plasma; test: Plasma concentration in nu/nu mouse xenografted with human A2780 cells at 100 mg/kg, po; assay type: ADME, organism-based; design: dose 100 mg/kg, route oral; details: in vivo; in short: as §3
[10] = Drug uptake in tumor in nu/nu mouse xenografted with human A2780 cells at 60 mg/kg, po; assay type: ADME, organism-based, Neoplasm; design: dose 60 mg/kg, route oral; details: in vivo, read-out: Drug uptake
In short: (§4)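 A2780 tumor-bearing mice received a single oral dose. Tumors and plasma were sampled at 10 h. Tumor pAKT Ser473 was assessed for target modulation, and compound concentrations were measured in plasma and tumor.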

[11] = Drug uptake in tumor in nu/nu mouse xenografted with human A2780 cells at 100 mg/kg, po; assay type: ADME, organism-based, Neoplasm; design: dose 100 mg/kg, route oral; details: in vivo, read-out: Drug uptake; in short: as §4
[12] = Lipophilicity, log D at pH 7.4; assay type: physicochemical; details: buffer
[13] = Dissociation constant, pKa of the compound; assay type: physicochemical
[14] = Half life in CD1 mouse at 5 mg/kg, iv; assay type: ADME, organism-based; design: dose 5 mg/kg, route intravenous; details: in vivo; in short: as §1
[15] = Clearance in CD1 mouse at 5 mg/kg, iv; assay type: ADME, organism-based; design: dose 5 mg/kg, route intravenous; details: in vivo; in short: as §1
[16] = Volume of distribution at steady state in CD1 mouse at 5 mg/kg, iv; assay type: ADME, organism-based; design: dose 5 mg/kg, route intravenous; details: in vivo, read-out: Vdss
In short: (§5)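 Female CD1 mice were dosed at 5 mg/kg IV and 10 mg/kg PO.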

[17] = Oral bioavailability in CD1 mouse at 10 mg/kg; assay type: ADME, organism-based; details: in vivo; in short: as §5
[18] = Half life in CD rat at 5 mg/kg, iv; assay type: ADME, organism-based; design: dose 5 mg/kg, route intravenous; details: in vivo; in short: as §1
[19] = Clearance in CD rat at 5 mg/kg, iv; assay type: ADME, organism-based; design: dose 5 mg/kg, route intravenous; details: in vivo; in short: as §1
[20] = Volume of distribution at steady state in CD rat at 5 mg/kg, iv; assay type: ADME, organism-based; design: dose 5 mg/kg, route intravenous; details: in vivo, read-out: Vdss
In short: (§6)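 Female CD rats were dosed at 5 mg/kg IV and 20 mg/kg PO.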

[21] = Oral bioavailability in CD rat at 20 mg/kg; assay type: ADME, organism-based; details: in vivo; in short: as §6
[22] = Half life in beagle dog at 1 mg/kg, iv; assay type: ADME, organism-based, Canis lupus familiaris; design: dose 1 mg/kg, route intravenous; details: in vivo; in short: as §1
[23] = Clearance in beagle dog at 1 mg/kg, iv; assay type: ADME, organism-based, Canis lupus familiaris; design: dose 1 mg/kg, route intravenous; details: in vivo; in short: as §1
[24] = Volume of distribution at steady state in beagle dog at 1 mg/kg, iv; assay type: ADME, organism-based, Canis lupus familiaris; design: dose 1 mg/kg, route intravenous; details: in vivo, read-out: Vdss
In short: (§7)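 Male and female beagle dogs were dosed at 1 mg/kg IV and 2 mg/kg PO.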

[25] = Oral bioavailability in beagle dog at 2 mg/kg; assay type: ADME, organism-based, Canis lupus familiaris; details: in vivo; in short: as §7
[26] = Half life in cynomolgus monkey at 1 mg/kg, iv; assay type: ADME, organism-based, Macaca fascicularis; design: dose 1 mg/kg, route intravenous; details: in vivo; in short: as §1
[27] = Clearance in cynomolgus monkey at 1 mg/kg, iv; assay type: ADME, organism-based, Macaca fascicularis; design: dose 1 mg/kg, route intravenous; details: in vivo; in short: as §1
[28] = Volume of distribution at steady state in cynomolgus monkey at 1 mg/kg, iv; assay type: ADME, organism-based, Macaca fascicularis; design: dose 1 mg/kg, route intravenous; details: in vivo, read-out: Vdss
In short: (§8)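 Male cynomolgus monkeys were dosed at 1 mg/kg IV and 2 mg/kg PO.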

[29] = Oral bioavailability in cynomolgus monkey at 2 mg/kg; assay type: ADME, organism-based, Macaca fascicularis; details: in vivo; in short: as §8
[30] = Oral bioavailability in rat at 10 mg/kg; assay type: ADME, organism-based; details: in vivo
In short: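 Rat PK used a 5 mg/kg intravenous dose and a 10 mg/kg oral dose.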

[31] = AUC in rat at 10 mg/kg, po; assay type: ADME, organism-based; design: dose 10 mg/kg, route oral; details: plasma
[32] = Aqueous solubility of the compound; assay type: physicochemical
[33] = Apparent permeability from apical to basal side of human Caco2 cells; assay type: ADME, cell-based; details: Caco-2
[34] = Apparent permeability from basal to apical side of human Caco2 cells; assay type: ADME, cell-based; details: Caco-2

AUC [1]: 7 µM·h
Compound: Nc1ncc(-c2cc(Nc3cnc4ccccc4c3)nc(N3CCOCC3)n2)cn1

clearance [2]: 11 mL/min/kg
AUC [1]: 62 µM·h
Vd [3]: 2.1 L/kg
bioavailability [4]: 83%
solubility [5]: 61 µM (≈ 25.1 µg/mL)
microsomal CLint [6]: ≤ 9 µL/min/mg
microsomal CLint [7]: ≤ 9 µL/min/mg
Compound: Nc1ncc(-c2cc(N3CCOCC3)nc(N3CCOCC3)n2)c(C(F)(F)F)n1

clearance [2]: 22 mL/min/kg
AUC [1]: 29 µM·h
Vd [3]: 1.11 L/kg
bioavailability [4]: 69%
solubility [5]: 45 µM (≈ 17 µg/mL)
microsomal CLint [6]: ≤ 9 µL/min/mg
microsomal CLint [7]: ≤ 9 µL/min/mg
Compound: Nc1cc(Cl)c(-c2cc(N3CCOCC3)nc(N3CCOCC3)n2)cn1

clearance [2]: 3 mL/min/kg
AUC [1]: 178 µM·h
Vd [3]: 3.1 L/kg
bioavailability [4]: 50%
solubility [5]: 132 µM (≈ 54.2 µg/mL)
microsomal CLint [6]: ≤ 9 µL/min/mg
microsomal CLint [7]: ≤ 9 µL/min/mg
concentration [8]: 2000 nM
concentration [9]: 2000 nM
concentration [10]: 2000 nM
concentration [11]: 2000 nM
logD [12]: 2.9
pKa [13]: 5.1
half-life [14]: 96 min
clearance [15]: 11 mL/min/kg
Vd [16]: 1.4 L/kg
bioavailability [17]: 71%
half-life [18]: 660 min
clearance [19]: 3 mL/min/kg
Vd [20]: 3.1 L/kg
bioavailability [21]: 50%
half-life [22]: 396 min
clearance [23]: 7.3 mL/min/kg
Vd [24]: 3.1 L/kg
bioavailability [25]: > 100%
half-life [26]: 216 min
clearance [27]: 13 mL/min/kg
Vd [28]: 3.1 L/kg
bioavailability [29]: 44%
Compound: Nc1cc(C(F)(F)F)c(-c2cc(N3CCOCC3)nc(N3CCOCC3)n2)cn1 [BUPARLISIB]

clearance [2]: 9 mL/min/kg
Vd [3]: 4.5 L/kg
bioavailability [30]: 68%
AUC [31]: 64 µM·h
solubility [5]: 8 µM (≈ 2.87 µg/mL)
microsomal CLint [6]: ≤ 9 µL/min/mg
microsomal CLint [7]: ≤ 9 µL/min/mg
Compound: Nc1ncc(-c2cc(N3CCOCC3)nc(N3CCOCC3)n2)c(N)n1

solubility [5]: 25 µM (≈ 8.58 µg/mL)
microsomal CLint [6]: ≤ 9 µL/min/mg
microsomal CLint [7]: ≤ 9 µL/min/mg
Compound: Nc1ncc(-c2cc(N3CCOCC3)nc(N3CCOCC3)n2)cn1

clearance [2]: 11 mL/min/kg
AUC [1]: 26 µM·h
Vd [3]: 2.8 L/kg
Compound: Nc1ncc(-c2cc(Nc3cnc4ccccc4c3)nc(N3CCOCC3)n2)c(C(F)(F)F)n1

clearance [2]: 11 mL/min/kg
AUC [1]: 86 µM·h
Vd [3]: 1.6 L/kg
bioavailability [4]: 98%
solubility [5]: 11 µM (≈ 4.04 µg/mL)
microsomal CLint [6]: ≤ 9 µL/min/mg
microsomal CLint [7]: ≤ 9 µL/min/mg
Compound: N#Cc1cc(N)ncc1-c1cc(N2CCOCC2)nc(N2CCOCC2)n1

clearance [2]: 24 mL/min/kg
AUC [1]: 24 µM·h
Vd [3]: 2.8 L/kg
bioavailability [4]: 56%
solubility [5]: 22 µM (≈ 7.91 µg/mL)
microsomal CLint [6]: ≤ 9 µL/min/mg
microsomal CLint [7]: ≤ 9 µL/min/mg
Compound: Nc1ncc(-c2cc(N3CCOCC3)nc(N3CCOCC3)n2)c(=O)[nH]1

clearance [2]: 8 mL/min/kg
AUC [1]: 114 µM·h
Vd [3]: 2.6 L/kg
solubility [32]: 0.3 µg/mL (≈ 0.642 µM)
Papp A→B [33]: 1.56 ×10⁻⁶ cm/s
Papp B→A [34]: 2.15 ×10⁻⁶ cm/s
Compound: Nc1cc(C(F)(F)F)c(-c2cc(Nc3cnc4ccccc4c3)nc(N3CCOCC3)n2)cn1
